NCF1 inh – blocks human p47phox regulatory protein of NADPH oxidases | p47phox/p22phox peptide binding, fluorescence polarization, 2 h | inhibition, % at 24.7 µM | P14598 | 0.53% of 220,000 active;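 active means inhibition above about 30%, limit read from the data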
Autophagy mod – autophagy modulation, high-content screen | MEF GFP-LC3 puncta imaging; test concentration mostly 10 µM | calls only at 10 µM (by protocol) | 0.98% of 190,000 active | AID 463193;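 active means percentage of spot-positive cells more than 3 SD above its plate mean, without a fluorescence outlier flag or 80% toxicity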
TNAP act hi DEA – TNAP (human) activation, high acceptor; 200,000 tested, under 10 active; purified TNAP, CDP-star luminescence, 1 M DEA, 30 min; active compounds read high; 0 = EDTA background, 1 = DMSO-only activity; P05186; activation factor at 20 µM;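 active means activation factor at least 2 at 20 µM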
Target sequence (P05186 whole entry, looked up): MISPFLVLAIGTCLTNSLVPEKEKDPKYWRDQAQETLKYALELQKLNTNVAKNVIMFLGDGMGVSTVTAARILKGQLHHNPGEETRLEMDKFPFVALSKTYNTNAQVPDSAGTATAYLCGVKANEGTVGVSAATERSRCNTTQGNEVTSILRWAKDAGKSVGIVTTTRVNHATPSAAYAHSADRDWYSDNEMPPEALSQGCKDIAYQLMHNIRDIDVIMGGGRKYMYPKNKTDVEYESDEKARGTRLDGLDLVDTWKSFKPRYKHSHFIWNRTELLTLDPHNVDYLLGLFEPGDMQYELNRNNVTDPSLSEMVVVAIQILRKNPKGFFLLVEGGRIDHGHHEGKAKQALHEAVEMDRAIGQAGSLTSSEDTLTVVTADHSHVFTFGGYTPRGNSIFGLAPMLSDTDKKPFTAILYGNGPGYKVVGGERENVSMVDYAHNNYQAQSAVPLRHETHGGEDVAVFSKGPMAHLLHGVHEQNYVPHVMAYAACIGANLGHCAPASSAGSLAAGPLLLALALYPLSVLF
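Test system – human TNAP · Doses – 20 µM single point · Incubation – 30 min, room temperature · Signal – luminescent substrate turnover signal · Read-out basis – activation factor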
Ins promoter up – MIN6 insulin promoter up-regulation; MIN6 insulin promoter-GFP reporter, high-content imaging; active compounds read high; z-score at 5 µM; 0.3% of 190,000 active;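 active means z-score above 3 at 5 µM with at least 500 cells counted in the well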
TNAP inh hi DEA – TNAP (human) inhibition, high acceptor; P05186; purified TNAP, CDP-star luminescence, 1 M DEA; inhibition, % at 20 µM; 0.03% of 200,000 active; AID 1135;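 active means over 50% inhibition of tissue-nonspecific alkaline phosphatase at 20 µM in the single-dose screen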
TNAP inh noacc – blocks human TNAP activity with no phosphate acceptor present; P05186; purified TNAP, CDP-star luminescence, 30 min; inhibition, % at 20 µM; 0.26% of 200,000 active; AID 1012;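 active means tissue-nonspecific alkaline phosphatase inhibition above about 50% at 20 µM in the single-dose screen, limit read from the data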
Each line names hits and unclear results; the compound was inactive in the other large screens; ! = not confirmed by another sample. Only some compounds are listed: those with a hit (about 1.8% of all), similar ones and a draw of the others.

Cc1ccc(-c2cc(-c3ccco3)c3c(N)c(C(=O)NN)oc3n2)cc1	Ins promoter up 3 (no result: Autophagy mod, TNAP act hi DEA, TNAP inh hi DEA, TNAP inh noacc)
CCN(CC)c1ccc2c(Cl)c(Br)c(=O)oc2c1	Autophagy mod active (no result: Ins promoter up)
COc1cc(NC(=O)CN2C(=O)CN(C)C2=O)c(C)cc1[N+](=O)[O-]	none
C(=C\c1ccco1)/C1=NN(c2ccccc2)C(c2ccco2)C1 (stereo unspecified)	none
COc1ccc(C2CC(=O)Nc3n[nH]c(-c4ccccc4)c32)cc1OC (stereo unspecified)	TNAP inh noacc 64
CC(=C\c1ccccc1)/C=C1/SC(=S)N(CCC(=O)Nc2ccccn2)C1=O	Autophagy mod active
Cc1ccc(N)c(C(O)(C(F)(F)F)C(F)(F)F)c1	Autophagy mod active
CN(Cc1cccnc1)Cc1cn(Cc2ccccc2)nc1-c1ccc2c(c1)OCO2	none
CCOc1cc(NC(=S)NCCCN2CCOCC2)c(OCC)cc1NC(=O)c1ccccc1	none
COc1ccc(CCNC(=O)C(NS(=O)(=O)c2ccc3c(c2)CCN3C(C)=O)C(C)C)cc1OC (stereo unspecified)	none
COc1cc(N2CCCC2)c(OC)cc1/C=C(/C#N)c1ccc(Br)cc1	Autophagy mod inconclusive (no result: Ins promoter up)
CCN1/C(=C2\SC(=S)N(Cc3ccccc3)C2=O)Sc2ccccc21	Autophagy mod active
O=[N+]([O-])c1ccccc1CNC1CCCc2ccccc21 (stereo unspecified)	none
O=c1[nH]c2ccsc2c(=O)n1-c1ccc(F)c(Cl)c1	none
CCN(CCNC(=O)C1CCCN(S(=O)(=O)CC)C1)c1ccccc1 (stereo unspecified)	Ins promoter up 3.1
Cc1ccc(-c2nc(N/N=C/c3ccncc3)c3ccccc3n2)cc1	none
O=C(CCS(=O)(=O)c1ccc(Br)cc1)N1CCN(c2ccccc2)CC1	Autophagy mod active
COc1ccc(OC)c(/C=N/NC(=O)c2cc(-c3ccc(C)o3)nc3ccccc23)c1	NCF1 inh active
O=C1c2cccc3c(N4CCCCC4)ccc(c23)C(=O)N1c1ccc(Cl)cn1	Autophagy mod active (no result: NCF1 inh, TNAP act hi DEA, Ins promoter up, TNAP inh hi DEA, TNAP inh noacc)
Cc1ccc(O)c(C(=O)c2cnn(C(=O)COc3ccc(Cl)cc3)c2)c1	none
CCOC(=O)CSc1cccc2cccnc12	Autophagy mod active
CSCCC(NC(=O)C1CCC(C)CC1)C(=O)NCCN1CCC(C)CC1 (stereo unspecified)	none
C/C(=N\NC(=O)c1ccc2c(c1)OCO2)c1ccc(O)cc1	none (no result: Autophagy mod, TNAP act hi DEA, TNAP inh hi DEA, TNAP inh noacc)
CCOc1cc(NC(=S)NCCCN2CCOCC2)c(OCC)cc1NC(=O)c1cccs1	Autophagy mod active
C=CCn1c(SCC(=O)Nc2cc(C)on2)nnc1C1COc2ccccc2O1 (stereo unspecified)	none
FC(F)(Cl)c1nnc2ccc(Sc3ccccn3)nn12	none
Cc1ccc(-n2c(O)c(C=Nc3ccc4c(c3)OCO4)c3ccccc3c2=O)cc1C	Autophagy mod active
CCCn1c(SCC(=O)NCc2ccccc2Cl)n[nH]c1=O	none
CCCNC(=O)COC(=O)c1[nH]c(C)c(C(=O)OCC)c1C	none (no result: Ins promoter up)
N#Cc1nc(N2CCOCC2)nc(N2CCOCC2)n1	Ins promoter up 3.3
CCOC(=O)C1CCCN(C(=O)c2cn(C)c3ccc(S(=O)(=O)N(C)C)cc3c2=O)C1 (stereo unspecified)	Autophagy mod active
CCn1c(O)c(/C=N/N=C2CCCC2)c2ccc(C3=NNC(=O)CC3)cc21	none
COc1ccc(-c2csc3nc(C(C)(C)C)oc(=O)c23)cc1OC	none
Cc1cccc(Cn2nc(C)cc2NC(=O)CCCn2ccc([N+](=O)[O-])n2)c1	none
O=C(c1ccc(Br)o1)N1CCN(c2ccccc2F)CC1	Autophagy mod active
O=C(c1ccccc1[N+](=O)[O-])N1CCC(Cc2ccccc2)CC1	none
COc1ccc2c(Cl)c(C(=O)N/N=C/c3ccc4c(c3)OCO4)sc2c1	none
Cc1nc2cccc(C)n2c(=O)c1Cl	none
CCOc1ccc(-c2c(C#N)c(N)nc3sc(C(=O)c4ccccc4)c(N)c23)cc1	Ins promoter up 9.1 (no result: Autophagy mod, TNAP act hi DEA, TNAP inh hi DEA, TNAP inh noacc)
O=C(COC(=O)c1cccc(C(=O)OCC(=O)NCc2ccc(F)cc2)n1)NCc1ccc(F)cc1	none
COc1nccc(Nc2ccccc2)c1C#N	NCF1 inh 44
CCc1nc(SCC(=O)Nc2ccc(OC)cc2[N+](=O)[O-])n[nH]1	none (no result: Autophagy mod, TNAP act hi DEA, TNAP inh hi DEA, TNAP inh noacc)
O=[N+]([O-])c1cc2c(cc1/C=N/Nc1nc(Nc3ccccc3)nc(N3CCCCC3)n1)OCO2	Autophagy mod active (no result: Ins promoter up)
CC(C)CCN1CCN(C2CSCCSC2)CC1CCO (stereo unspecified)	NCF1 inh 42
CCOc1ccc(NC(=O)/C(C#N)=C/c2ccc(N3CCCC3)c(C)c2)cc1	Autophagy mod active
Nc1c(O)ccc2c1C(=O)c1ccccc1C2=O	NCF1 inh 80
COc1ccc(C2=CC(=O)C=CC2=O)cc1	NCF1 inh 58.3 (no result: Autophagy mod, TNAP act hi DEA, TNAP inh hi DEA, TNAP inh noacc)
CC(C)(CN1CCCCC1)NS(=O)(=O)c1ccc(Cl)cc1	none
CCn1nc(C(=O)OCC(=O)NCC(C)C)c2ccccc2c1=O	Autophagy mod active
CN1CCN(CCCNC(=O)c2ccc(/C=C3/Sc4ccccc4N(Cc4cccc(Cl)c4)C3=O)cc2)CC1	NCF1 inh 78
O=S(=O)(O)c1nc2ccccc2[nH]1	none (no result: Autophagy mod, TNAP act hi DEA, TNAP inh hi DEA, TNAP inh noacc)
CSc1nc(N)c(C(=O)NC2CCCCC2)s1	none (no result: Autophagy mod, TNAP act hi DEA, TNAP inh hi DEA, TNAP inh noacc)
COc1ccc(-c2cc(-c3ccc(OC)cc3)nc(-c3ccc4c(c3)NC(=O)CO4)c2)cc1	Autophagy mod active
Cc1cc(C)cc(NC(=S)N(Cc2ccc(Cl)cc2)Cc2ccc(C(=O)O)cc2)c1	none
CCCc1nc(SC)[nH]c(=O)c1C	none (no result: Autophagy mod, TNAP act hi DEA, TNAP inh hi DEA, TNAP inh noacc)
COC(=O)CSC(C)C(=O)Nc1nnc(C(C)C)s1 (stereo unspecified)	Autophagy mod active
COc1ccc(/C=C/C(=O)NCC(=O)N/N=C/c2cc(Br)ccc2OC)cc1	NCF1 inh 101
COc1cc(N2CCCC2)c(OC)cc1/C=C(/C#N)c1ccc(F)cc1	Autophagy mod active (no result: Ins promoter up)
CCCCC(CCCC)=N/N=C/c1c(O)n(CC)c2cc(C3=NNC(=O)CC3)ccc12	Autophagy mod active (no result: Ins promoter up)
CCN1/C(=C2\OC(=S)N(C)C2=O)Sc2ccccc21	Autophagy mod active
Cc1occc1C(=O)NNC(=O)NC12CC3CC(CC(C3)C1)C2	NCF1 inh 36 (no result: Ins promoter up)
Cc1ccc(C(=O)NC(=S)Nc2ccc(NC(=O)c3cccs3)cc2)cc1[N+](=O)[O-]	none
N=c1c2c(-c3ccccc3)c(-c3ccccc3)n(Cc3ccco3)c2ncn1Cc1ccco1	Autophagy mod active
